Experimental data as given in paper PMC3074353 (Biochemistry, 2011).
Where two headings read alike, the source gives them in different places.

Key:
[1] = tested on: catalytic domain of SHP-1 [SHP-1(ΔSH2)]; test: PTP activity assay with synthetic pY peptides as substrates, SHP-1; type: biochemical; conditions: for Km / kcat/KM: same buffer pH 7.4, three or more independent experiments; for Km: mean ± SD
[2] = tested on: catalytic domain of SHP-2 [SHP-2(ΔSH2)]; test: PTP activity assay with synthetic pY peptides as substrates, SHP-2; type: biochemical; conditions: for Km / kcat/KM: same buffer pH 7.4, three or more independent experiments; for Km: mean ± SD
[3] = target: T1, PTP1B (amino acids 1–321) (Homo sapiens, UniProt P18031); test: PTP activity assay with synthetic pY peptides as substrates, PTP1B; type: biochemical
T1 sequence (P18031 1-321): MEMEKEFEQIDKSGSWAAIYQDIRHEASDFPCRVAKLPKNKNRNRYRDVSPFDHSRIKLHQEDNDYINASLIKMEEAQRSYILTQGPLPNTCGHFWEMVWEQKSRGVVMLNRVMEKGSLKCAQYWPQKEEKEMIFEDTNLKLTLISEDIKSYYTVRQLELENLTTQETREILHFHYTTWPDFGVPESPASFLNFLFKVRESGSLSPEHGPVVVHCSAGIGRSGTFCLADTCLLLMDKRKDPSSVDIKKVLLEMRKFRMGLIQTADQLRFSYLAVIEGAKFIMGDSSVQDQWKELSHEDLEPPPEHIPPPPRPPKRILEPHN
Outline: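 PTP1B catalytic fragment (residues 1–321) expressed in E. coli, quantified by Bradford against BSA. For alanine-scan peptides, kinetic constants came from fitting progress curves to the integrated Michaelis–Menten equation.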

[4] = target: T2, RPTPα (amino acids 224–802) (Homo sapiens, UniProt P18433); conditions: literature value, ref [20]; cited from earlier work
[5] = target: T2, RPTPα (amino acids 224–802); test: PTP activity assay with synthetic pY peptides as substrates, RPTPα; type: biochemical; conditions: for Km: same buffer pH 7.4, mean ± SD, three or more independent experiments; for kcat/KM: same buffer pH 7.4, three or more independent experiments
[6] = target: T1, PTP1B (amino acids 1–321); conditions: ref [36], cited from earlier work

Sequence of catalytic domain of SHP-1 [SHP-1(ΔSH2)] (P29350 244-515 limits assumed, stated change not applied): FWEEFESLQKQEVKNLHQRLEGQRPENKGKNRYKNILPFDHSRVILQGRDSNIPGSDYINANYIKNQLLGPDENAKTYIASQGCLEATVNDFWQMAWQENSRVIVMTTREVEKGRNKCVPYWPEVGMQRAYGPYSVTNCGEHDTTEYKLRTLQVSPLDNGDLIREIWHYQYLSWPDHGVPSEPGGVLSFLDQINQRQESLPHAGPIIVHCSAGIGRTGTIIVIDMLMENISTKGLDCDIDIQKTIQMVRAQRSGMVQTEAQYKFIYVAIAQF

Compound	Km ([1]; SHP-1) [µM]	kcat/KM ([1]; SHP-1) [M⁻¹ s⁻¹]	Km ([2]; SHP-2) [µM]	kcat/KM ([2]; SHP-2) [M⁻¹ s⁻¹]	further results
WRKRFpYDWEF	780 ± 640	2200	560 ± 140	2300	
Ac-RTLAApYEEVH-NH2					kcat/KM value [3]: 840000 M⁻¹ s⁻¹
Ac-WDEDFpYDWEF-NH2	3.2 ± 0.3	2.3e+07	6.3 ± 0.4	6.8e+06	kcat/KM value ([1]; SHP-1): 2.3e+07 M⁻¹ s⁻¹; increase of activity relative to peptide 6 (Ac-WDEDFpYSASA-NH2) ([2]; SHP-2, C-terminal SASA replaced by acidic motif DWEF): 6.2 fold
Ac-EIFDFpYAA-NH2	27 ± 4	1.2e+06	54 ± 6	480000	
Ac-DWEDFpYAA-NH2			17 ± 2	1.7e+06	
Ac-ApYpYWTApYAA-NH2					kcat/KM value [3]: 1.51e+07 M⁻¹ s⁻¹
TSTEPQpYQPGENL					Km [4]: 1160 ± 140 µM; kcat [4]: 8.9 ± 0.5 s⁻¹; kcat/KM [4]: 7700 M⁻¹ s⁻¹
Ac-AAAAApYRHRR-NH2					Km [5]: 2600 ± 200 µM; kcat/KM [5]: 12000 M⁻¹ s⁻¹; kcat/KM value [3]: > 10^5 M^−1 s^−1
DAEDFpYAA			28 ± 3	1.1e+06	
Ac-ARKRIpYAA-NH2					Km [5]: 490 ± 30 µM; kcat/KM [5]: 80000 M⁻¹ s⁻¹; kcat/KM value [3]: > 10^5 M^−1 s^−1
Ac-WDEDFpYAA-NH2			43 ± 2	1.1e+06	
Ac-WDEDFpYSASA-NH2	53 ± 10	700000	46 ± 10	1.1e+06	kcat/KM [5]: 69000 M⁻¹ s⁻¹; increase of kcat/KM relative to Ac-SASASpYSASA-NH2 ([1]; SHP-1): 54 fold; increase of kcat/KM relative to Ac-SASASpYSASA-NH2 ([2]; SHP-2): 61 fold; higher activity of SHP-2 than of SHP-1 (kcat/KM ratio) ([2]; SHP-2 versus SHP-1): 1.6 fold
DFEDFpYAA			23 ± 2	1.6e+06	
LIEDNEpYTARQGA					Km [4]: 770 ± 20 µM; kcat [4]: 8.3 ± 0.2 s⁻¹; kcat/KM [4]: 11000 M⁻¹ s⁻¹
Ac-ASSDDpYAA-NH2					kcat/KM [5]: 13000 M⁻¹ s⁻¹
Ac-SASASpYDWEF-NH2	48 ± 9	250000	180 ± 7	190000	increase of kcat/KM relative to Ac-SASASpYSASA-NH2 ([1]; SHP-1): 19 fold; increase of kcat/KM relative to Ac-SASASpYSASA-NH2 ([2]; SHP-2): 10 fold
Ac-FYDIDpYAA-NH2	28 ± 2	2.4e+06	66 ± 13	750000	
Ac-AVWEFpYpYAA-NH2	7.5 ± 2	3.3e+06			

Compound	Km ([1]; SHP-1) [µM]	kcat/KM ([1]; SHP-1) [M⁻¹ s⁻¹]	Km ([2]; SHP-2) [µM]	kcat/KM ([2]; SHP-2) [M⁻¹ s⁻¹]	further results
Ac-SASASpYSASA-NH2	1990 ± 420	13000	2300 ± 400	18000	Km [5]: 530 ± 150 µM; kcat/KM [5]: 43000 M⁻¹ s⁻¹
EADTApYAA					Km [5]: 1400 ± 100 µM; kcat/KM [5]: 19000 M⁻¹ s⁻¹
O=P(O)(O)Oc1ccccc1 [Phenyl phosphate, reference compound]					kcat/KM [5]: 20 M⁻¹ s⁻¹
ADEDFpYAA			34 ± 2	820000	
FDEDFpYAA			31 ± 6	1e+06	
Ac-AKFEDTpYAA-NH2	58 ± 13	340000			
TATEPQpYQPGENL					Km [4]: 1070 ± 30 µM; kcat [4]: 9.7 ± 0.2 s⁻¹; kcat/KM [4]: 9100 M⁻¹ s⁻¹
WDEDFpYRWKF	150 ± 15	280000	210 ± 35	340000	
AYTEpYTpYAA	9.1 ± 1	1.9e+06			
Ac-AAAApYAAAA-NH2					kcat/KM ([6]; literature value): 1.3 ^b μM^−1 s^−1; kcat/KM value [6]: 1.3e+06 M⁻¹ s⁻¹
Ac-AAAAApYEEVH-NH2					kcat/KM [5]: 39000 M⁻¹ s⁻¹
O=[N+]([O-])c1ccc(OP(=O)(O)O)cc1 [pNPP, reference compound]					Km [5]: 2700 ± 300 µM; kcat/KM [5]: 190 M⁻¹ s⁻¹
Ac-RRISTpYAA-NH2					Km [5]: 1200 ± 100 µM; kcat/KM [5]: 41000 M⁻¹ s⁻¹; kcat/KM value [3]: > 10^5 M^−1 s^−1
Ac-RTLAApYAAAA-NH2					kcat/KM value [3]: 510000 M⁻¹ s⁻¹
Ac-RTLAApYRFQK-NH2					kcat/KM value [3]: 220000 M⁻¹ s⁻¹
Ac-WAGDDpYAA-NH2	45 ± 5	1.3e+06	68 ± 15	530000	higher reactivity to SHP-1 than to SHP-2 (kcat/KM ratio) ([1]; SHP-1 versus SHP-2): 2.5 fold
Ac-FDIDIpYAA-NH2	13 ± 1	2.5e+06	39 ± 5	770000	
